Bioassay records: PubChem, several laboratories
Gli-Sufu block – Gli-Sufu pathway antagonism; inhibition, % at 5 µM; Sufu-KO-LIGHT fibroblasts, Gli luciferase reporter luminescence; actives 0.74% (n = 340,000);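 active = inhibition above about 55%, limit read from the data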;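 note: 0% = DMSO-treated cells and 100% = wells with medium but no cells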
CHOP UPR activ – activators of apoptotic arm of unfolded protein response (CHOP); AID 449763; actives 0.34% (n = 330,000); activation, % at 10 µM; CHO-CHOP luciferase reporter, UPR activation, luminescence; percent of tunicamycin response over DMSO baseline;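 active = at 10 µM dose, activation of 40% or more, normalized to positive control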;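 note: 100% = tunicamycin at 10 µg/mL and 0% = DMSO alone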
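System: CHO CHOP reporter cells. Amount: 500 cells per well. Buffer or medium: F12 medium, 10% FBS. Compound dosing: one dose, 10 µM in 0.5% DMSO. Incubation: 6 h compound exposure at 37 °C after overnight seeding. Technique: Steady-Glo luciferase luminescence. Benchmarks: tunicamycin and DMSO controls.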
CHOP inh – inhibitors of CHOP induction in ER stress response; CHO-K1 CHOP-promoter luciferase, tunicamycin-induced, 15-18 h; inhibition, % at 10 µM; actives 3.8% (n = 220,000); AID 2732;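 active = compounds that reduced the stress-induced luciferase reporter signal by more than about 70% of percent inhibition, limit read from the data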;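 note: 0% = tunicamycin plus vehicle and 100% = wells without tunicamycin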
697 NFkB inh – lowers PMA/ionomycin-induced NF-kB signal in 697 B cells; actives 0.33% (n = 330,000); 697 B-cell NF-kB luciferase reporter, 16 h; AID 435022; inhibition, % at 4 µM; in the data active = inhibition above about 35%
Jurkat NFkB inh – inhibitors of the PMA/ionomycin-induced NF-kB reporter in Jurkat cells; PMA/ionomycin-induced NF-kB luciferase reporter, luminescence; inhibition, % at 4 µM; actives 0.53% (n = 330,000); in the data active = inhibition above about 50%
XBP1 UPR activ – adaptive UPR (XBP1) activation. activation, % at 20 µM. actives 0.33% (n = 330,000). CHO-XBP1 luciferase reporter, IRE1-XBP1 UPR activation, luminescence; percent of tunicamycin response, DMSO as zero. AID 463104;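 active = versus positive control, 20 µM dose yields 30% or more activation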;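 note: 100% = tunicamycin at 10 µg/mL and 0% = DMSO only wells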
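Material: CHO cell line with stable XBP1 luciferase reporter; schedule: 16-18 h cell attachment at 37 °C, then 6 h compound exposure; signal: glow luminescence from Steady-Glo reagent; medium: serum-containing F12 medium, 10% FBS; benchmarks: tunicamycin 10 µg/mL and vehicle-only wells; read-out: percent activation relative to tunicamycin reference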
XBP1 UPR conf – adaptive UPR (XBP1) activation, confirmed | activation, % at 20 µM | CHO-XBP1 IRE1-XBP1 luciferase reporter, luminescence | actives 63% (n = 1,000) | shares compounds with XBP1 UPR activ;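 active = reporter signal at least 30% of the positive control's activation in two or more of four replicate wells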;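 note: plate controls were DMSO negative control for no effect and tunicamycin 10 µg/mL positive control for full effect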
* hit, by the source's call; . = no result given. Compounds with a hit are over-represented: about 3.9% of the library has one in this group of screens.

SMILES | Gli-Sufu block | CHOP UPR activ | CHOP inh | 697 NFkB inh | Jurkat NFkB inh | XBP1 UPR activ | XBP1 UPR conf
C[C@H](CO)N1C[C@H](C)[C@@H](CN(C)C(=O)Nc2ccc(C(F)(F)F)cc2)Oc2c(NC(=O)Nc3ccc(C(F)(F)F)cc3)cccc2C1=O | 2 | 7 | . | 26 | 9 | 37* | 28
CC1(C)Cc2c(c(N3CCOCC3)nc3sc4c(NCc5ccccc5)nnnc4c23)CS1 | 9 | 8 | 45 | 27 | 1 | 137* | 14
CC(Nc1cc(N2CCCC2)ccc1[N+](=O)[O-])c1ccccc1 (stereo not drawn) | 8 | 2 | 10 | -33 | 11 | 0 | .
CC(C)c1ccc2oc(=O)cc(CN3CCOCC3)c2c1 | 23 | 0 | . | -14 | -3 | -3 | .
O=C1c2ccccc2C(=O)N1CCCOCc1c[nH]c(=O)[nH]c1=O | -6 | -1 | -29 | 11 | 6 | 32* | 0
COc1ccc(C(=O)/C=C/c2cccs2)c(OC(=O)c2cccc([N+](=O)[O-])c2)c1 | -18 | 8 | -99 | -15 | -16 | 42* | 56*
C/C(=N/NC(=O)c1ccc(C)s1)c1cccc(NC(=O)COc2ccc(Cl)cc2C)c1 | -8 | 14 | 18 | 16 | -8 | 56* | 56*
CCOc1ccc(/C=C/C(O)=C2/C(=O)N(C)C3(C)CC2c2ccccc2O3)cc1OC (stereo not drawn) | 9 | 0 | -33 | -17 | 35 | -2 | .
O=C(Nc1ccc(F)cc1)Nc1nnc(-c2ccncc2)s1 | 26 | 5 | 47 | -53 | -5 | -1 | .
CSc1ccccc1NC(=O)COC(=O)Cn1cc(C(F)(F)F)ccc1=O | 6 | 2 | . | 4 | -12 | 0 | .
Cc1nc(NC(=O)c2cc3c(C)nn(-c4ccccc4)c3s2)sc1C(=O)Nc1ccccc1 | -7 | 1 | -18 | 4 | -8 | 49* | 54*
C#CCn1c(=NC(=O)c2ccc(Cl)s2)sc2cccc(OC)c21 | -26 | 10 | 79* | -34 | -32 | 136* | 112*
COc1cc(C(=O)Nc2cc(-c3nc4cc(C)ccc4o3)ccc2C)cc(OC)c1OC | 7 | 19 | 34 | -153 | -81 | 131* | 96*
N#Cc1c(-c2ccc3c(c2)OCO3)ccn2nc(-c3cccc(C(F)(F)F)c3)nc12 | -30 | 14 | 51 | -11 | -33 | 53* | 50*
COc1ccc(S(=O)(=O)N2c3ccc(F)cc3CCC2C)cc1 (stereo not drawn) | 50 | -1 | . | 7 | 40 | 22 | .
O=C(Nc1ccc2c(c1)OCO2)c1cccs1 | -58 | 2 | -8 | -90 | -85 | -2 | .
CC(=O)Nc1cc2nc(C)n(Cc3ccccc3[N+](=O)[O-])c2nc1C | -10 | -2 | . | -6 | -10 | -4 | .
O=C(Nc1ccc(-c2nc3c(ccc4ccccc43)o2)cc1)c1ccco1 | -20 | 18 | 79* | -103 | -54 | 33* | 15
O=C(Nc1ccc(C(F)(F)F)cc1)c1cccnc1N1CCOCC1 | 0 | 1 | -8 | 2 | 3 | -1 | .
O=c1[nH]c(=O)n(Cc2ccco2)c2c1C(C(F)(F)F)(C(F)(F)F)N=C(CCC1CCCCC1)N2 | -3 | 10 | 41 | 4 | 23 | 43* | 6
Cc1cc(C)nc(NS(=O)(=O)c2ccc(NC(=O)c3cc4c(=O)n5cccc(C)c5nc4n3C)cc2)n1 | -4 | 10 | . | 0 | 14 | 101* | 4
Cc1cc(NC(=O)/C(C#N)=C/c2ccc(-c3ccc(SC(F)F)cc3)o2)n(-c2ccccc2)n1 | . | 36 | 56 | -46 | -21 | 37* | 34*
Cc1ccc(NC(=O)c2cc(S(=O)(=O)N(C)C)ccc2N2CCCC2)cc1S(=O)(=O)N(C)C | 18 | 11 | . | 22 | -23 | 53* | 67*
COc1cc(C(=O)N/N=C/c2ccsc2C)cc(OC)c1OC | -4 | -1 | -59 | -48 | 44 | 30* | 17
CCc1ccc(NC(=O)Cn2nc(C(=O)O)c3ccccc3c2=O)cc1 | 4 | 0 | . | 12 | -16 | -3 | .
C=CCOc1ccc(/C=N/N2C(=O)C(CC(=O)Nc3ccc(F)cc3F)SC2=NC)cc1 (stereo not drawn) | -20 | 2 | 70* | -17 | -21 | 51* | 81*
COC(=O)NNC(=O)c1ccc(Cl)cc1Cl | 2 | -1 | 12 | -4 | 7 | -1 | .
